Measurements from ChEMBL document CHEMBL4765234 (J Med Chem, 2016).
Calls of active or inactive are those of the source. No cut-off for these calls is given here.

Experiments:
[1] = Clearance in dog plasma at 5 mg/kg, po or 1 mg/kg, iv by LC/MS/MS analysis; type: ADME, organism-based, Canis lupus familiaris
Summary of the method: (§1)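 Dosing was oral and intravenous in mice, rats or beagle dogs. Blood was drawn at set time points into EDTA and processed to plasma. Plasma was assayed by LC/MS/MS. Clearance, Cmax and terminal half-life were derived by noncompartmental analysis.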

[2] = Clearance in rat plasma at 10 mg/kg, po or 3 mg/kg, iv by LC/MS/MS analysis; type: ADME, organism-based; summary of the method: as §1
[3] = Cmax in dog plasma at 5 mg/kg, po or 1 mg/kg, iv by LC/MS/MS analysis; type: ADME, organism-based, Canis lupus familiaris; parameters: dose 5 mg/kg; summary of the method: as §1
[4] = Clearance in mouse plasma at 10 mg/kg, po or 1 mg/kg, iv by LC/MS/MS analysis; type: ADME, organism-based; summary of the method: as §1
[5] = biological target: Free fatty acid receptor 1 (Mus musculus) (UniProt Q76JU9); experiment: Agonist activity at GPR40 in mouse pancreatic islets assessed as induction of glucose-mediated insulin secretion measured after 90 mins in EBSS buffer by ELISA; details: filed as agonist
Chain of Free fatty acid receptor 1 (Mus musculus) (Q76JU9 whole entry): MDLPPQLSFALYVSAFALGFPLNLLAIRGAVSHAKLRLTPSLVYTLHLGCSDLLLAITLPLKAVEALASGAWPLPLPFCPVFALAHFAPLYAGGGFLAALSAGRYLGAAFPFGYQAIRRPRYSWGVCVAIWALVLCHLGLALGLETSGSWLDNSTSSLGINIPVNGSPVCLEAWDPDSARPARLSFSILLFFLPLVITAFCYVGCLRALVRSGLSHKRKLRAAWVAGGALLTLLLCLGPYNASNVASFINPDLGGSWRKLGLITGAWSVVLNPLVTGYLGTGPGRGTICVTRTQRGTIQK

[6] = Drug metabolism in human hepatocytes assessed as O-dealkylation by measuring 4-((2,3-dihydrospiro[indene-1,4'-piperidine]-1'-yl)methyl)benzoic acid metabolite formation by LC-MS/MS analysis; type: ADME, cell-based, Hepatocyte
[7] = Volume of distribution at steady state in dog at 5 mg/kg, po or 1 mg/kg, iv by LC/MS/MS analysis; type: ADME, organism-based, Canis lupus familiaris; details: in vivo, read-out: Vdss
Summary of the method: (§2)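 Mice, rats and beagle dogs dosed; blood drawn at set times into EDTA, processed to plasma and assayed by LC/MS/MS. Parameters (clearance, Vdss, terminal half-life, Cmax, Tmax, oral bioavailability) derived by noncompartmental analysis.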

[8] = Elimination half-life in rat plasma at 10 mg/kg, po or 3 mg/kg, iv by LC/MS/MS analysis; details: read-out: beta t1/2 (converted)
[9] = Drug metabolism in mouse hepatocytes assessed as O-dealkylation by measuring 4-((2,3-dihydrospiro[indene-1,4'-piperidine]-1'-yl)methyl)benzoic acid metabolite formation by LC-MS/MS analysis; type: ADME, cell-based, Hepatocyte
[10] = AUC in hyperglycemic Balb/c mouse plasma at greater than 0.58 mg/kg measured upto 60 mins; type: ADME, organism-based; parameters: dose 0.58 mg/kg, time <=60
[11] = Tmax in dog at 5 mg/kg, po or 1 mg/kg, iv by LC/MS/MS analysis; type: ADME, organism-based, Canis lupus familiaris; details: in vivo; summary of the method: as §2
[12] = Cmax in mouse plasma at 10 mg/kg, po or 1 mg/kg, iv by LC/MS/MS analysis; type: ADME, organism-based; parameters: dose 10 mg/kg; summary of the method: as §1
[13] = Cmax in rat plasma at 10 mg/kg, po or 3 mg/kg, iv by LC/MS/MS analysis; type: ADME, organism-based; parameters: dose 10 mg/kg; summary of the method: as §1
[14] = Drug metabolism in dog hepatocytes assessed as O-dealkylation by measuring 4-((2,3-dihydrospiro[indene-1,4'-piperidine]-1'-yl)methyl)benzoic acid metabolite formation by LC-MS/MS analysis; type: ADME, cell-based, Canis lupus familiaris, Hepatocyte
[15] = Drug metabolism in rat hepatocytes assessed as demethylation by LC-MS/MS analysis; type: ADME, cell-based, Hepatocyte
[16] = Cmax in mouse plasma at 3 mg/kg, po or 1 mg/kg, iv by LC/MS/MS analysis; type: ADME, organism-based; parameters: dose 3 mg/kg
Summary of the method: (§3)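 Mice, rats and beagle dogs were dosed. Blood was collected into EDTA at set time points and processed to plasma for LC/MS/MS bioanalysis. Parameters were derived by noncompartmental analysis.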

[17] = AUC ( 0 to infinity) in type 2 diabetic mellitus human at 1080 mg, po administered as single dose; type: ADME, organism-based; parameters: time infinity, route oral, dose 1080 mg; details: in vivo
Summary of the method: (§4)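 Type 2 diabetic subjects each received a single oral dose. Plasma drug levels were followed over time. Parameters were derived by noncompartmental analysis and reported as geometric means with CV%. CL/F is apparent total clearance and Vz/F is apparent terminal-phase volume.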

[18] = Apparent volume of distribution in type 2 diabetic mellitus human at 270 mg, po administered as single dose; type: ADME, organism-based; details: in vivo, read-out: Vz/F; summary of the method: as §4
[19] = Apparent volume of distribution in type 2 diabetic mellitus human at 1080 mg, po administered as single dose; type: ADME, organism-based; details: in vivo, read-out: Vz/F; summary of the method: as §4
[20] = Drug metabolism in dog urine assessed as metabolite formation by LC-MS/MS analysis; type: ADME, tissue-based, Canis lupus familiaris
[21] = Oral bioavailability in mouse at 3 mg/kg by LC/MS/MS analysis; type: ADME, organism-based; details: in vivo
Summary of the method: (§5)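 Dosed to mice, rats or beagle dogs. Blood collected at selected time points with EDTA anticoagulant, processed to plasma and analysed by LC/MS/MS. Parameters obtained by noncompartmental analysis.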

[22] = Drug metabolism in dog plasma assessed as conjugation with glucuronide metabolite formation by LC-MS/MS analysis; type: ADME, cell-free, Canis lupus familiaris
[23] = Half life in type 2 diabetic mellitus human at 270 mg, po administered as single dose; type: ADME, organism-based; details: in vivo; summary of the method: as §4
[24] = Cmax in type 2 diabetic mellitus human at 1080 mg, po administered as single dose; type: ADME, organism-based; parameters: route oral, dose 1080 mg; details: in vivo; summary of the method: as §4
[25] = Apparent clearance in type 2 diabetic mellitus human at 1080 mg, po administered as single dose; type: ADME, organism-based; details: in vivo; summary of the method: as §4
[26] = Clearance in mouse plasma at 3 mg/kg, po or 1 mg/kg, iv by LC/MS/MS analysis; type: ADME, organism-based; summary of the method: as §3
[27] = Apparent volume of distribution in type 2 diabetic mellitus human at 540 mg, po administered as single dose; type: ADME, organism-based; details: in vivo, read-out: Vz/F; summary of the method: as §4
[28] = AUC in hyperglycemic Balb/c mouse plasma at 5 mg/kg measured upto 60 mins; type: ADME, organism-based; parameters: dose 5 mg/kg, time <=60
[29] = Apparent clearance in type 2 diabetic mellitus human at 270 mg, po administered as single dose; type: ADME, organism-based; details: in vivo; summary of the method: as §4
[30] = Half-life in mouse at 3 mg/kg, po or 1 mg/kg, iv by LC/MS/MS analysis; type: ADME, organism-based; details: in vivo; summary of the method: as §5
[31] = AUC ( 0 to infinity) in type 2 diabetic mellitus human at 540 mg, po administered as single dose; type: ADME, organism-based; parameters: route oral, time infinity, dose 540 mg; details: in vivo; summary of the method: as §4
[32] = Half-life in rat at 3 mg/kg, po or 1 mg/kg, iv by LC/MS/MS analysis; type: ADME, organism-based; details: in vivo; summary of the method: as §5
[33] = Drug metabolism in mouse hepatocytes assessed as demethylation by LC-MS/MS analysis; type: ADME, cell-based, Hepatocyte
[34] = Half life in type 2 diabetic mellitus human at 540 mg, po administered as single dose; type: ADME, organism-based; details: in vivo
[35] = AUC ( 0 to infinity) in type 2 diabetic mellitus human at 270 mg, po administered as single dose; type: ADME, organism-based; parameters: time infinity, route oral, dose 270 mg; details: in vivo; summary of the method: as §4
[36] = Drug metabolism in human hepatocytes assessed as glucuronidation by LC-MS/MS analysis; type: ADME, cell-based, Hepatocyte
[37] = Drug metabolism in rat hepatocytes assessed as taurine metabolite formation by LC-MS/MS analysis; type: ADME, cell-based, Hepatocyte
[38] = Drug distribution in C57BL/6 mouse spleen at 3 microg/kg, iv administered as single dose observed at 20 to 40 mins by LC-MS/MS analysis; type: ADME, organism-based; details: in vivo, 0.003 mg/kg, time 20-40 min, dose 3 µg/kg
Summary of the method: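 Tracer microdose study in fed male C57BL/6 mice: single 3 μg/kg IV dose in 25% HP-BCD. Mice were killed by cervical dislocation, and spleen, ascending colon, skeletal muscle and plasma were sampled at 20 and 40 min.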

[39] = Drug metabolism in rat hepatocytes assessed as oxidation by LC-MS/MS analysis; type: ADME, cell-based, Hepatocyte
[40] = Drug metabolism in dog hepatocytes assessed as oxidation by LC-MS/MS analysis; type: ADME, cell-based, Canis lupus familiaris, Hepatocyte
[41] = Drug metabolism in mouse hepatocytes assessed as oxidation by LC-MS/MS analysis; type: ADME, cell-based, Hepatocyte

Q: What does the source list for `CC#C[C@@H](CC(=O)O)c1ccc(OCc2ccc(CN3CCC4(C=Cc5ccccc54)CC3)cc2)cc1` [LY2881835]?
A: clearance [1]: 4.9 mL/min/kg; clearance [2]: 11.6 mL/min/kg; Cmax [3]: 2860 ng/mL; clearance [4]: 20.4 mL/min/kg; Activity [5]: Active; Drug metabolism [6]: Metabolite_Detected; Vd [7]: 0.8 L/kg; half-life [8]: 120 min; Drug metabolism [9]: Metabolite_Detected; AUC at 1 h [10]: 218 ng·h/mL; Tmax [11]: 3 h; Cmax [12]: 1100 ng/mL; Cmax [13]: 11200 ng/mL; Drug metabolism [14]: Metabolite_Detected

Q: With `CC#C[C@@H](CC(=O)O)c1ccc(OCc2ccc(CN3CCCc4cccc(OC)c43)s2)cc1` as the compound, how does the Drug metabolism [15] read?
A: Its Drug metabolism is “Metabolite_Detected”.

Q: What about the Cmax [16] of the same compound?
A: Its Cmax is 552 ng/mL.

Q: And the AUC(0-inf) [17]?
A: The AUC(0-inf) was 97300 ng·h/mL.

Q: What about the Vd/F [18] of the same compound?
A: The Vd/F was 244 L.

Q: And the Vd/F [19]?
A: Its Vd/F is 358 L.

Q: What about the Drug metabolism [20] of the same compound?
A: The Drug metabolism was “Metabolite_Notdetected”.

Q: And the bioavailability [21]?
A: Its bioavailability is 62%.

Q: What about the Drug metabolism [22] of the same compound?
A: The Drug metabolism was “Metabolite_Detected”.

Q: What about the half-life [23] of the same compound?
A: The half-life was 726 min.

Q: What about the Cmax [24] of the same compound?
A: Its Cmax is 7950 ng/mL.

Q: What about the CL/F [25] of the same compound?
A: The CL/F was 185 mL/min.

Q: What about the clearance [26] of the same compound?
A: The clearance was 15.4 mL/min/kg.

Q: What about the Vd/F [27] of the same compound?
A: Its Vd/F is 273 L.

Q: What about the AUC at 1 h [28] of the same compound?
A: Its AUC at 1 h is 4930 ng·h/mL.

Q: What about the CL/F [29] of the same compound?
A: Its CL/F is 232 mL/min.

Q: What about the half-life [30] of the same compound?
A: The half-life was 252 min.

Q: And the AUC(0-inf) [31]?
A: The AUC(0-inf) was 41400 ng·h/mL.

Q: What about the half-life [32] of the same compound?
A: The half-life was 336 min.

Q: What about the Drug metabolism [33] of the same compound?
A: The Drug metabolism was “Metabolite_Detected”.

Q: What about the half-life [34] of the same compound?
A: The half-life was 870 min.

Q: What about the AUC(0-inf) [35] of the same compound?
A: The AUC(0-inf) was 19400 ng·h/mL.

Q: Which Drug metabolism [36] does the source give for `CC#C[C@@H](CC(=O)O)c1ccc(OCc2ccc(CN3CCC4(C=Cc5ccccc54)CC3)s2)cc1` here?
A: The Drug metabolism was “Metabolite_Detected”.

Q: And the Drug metabolism [37]?
A: The Drug metabolism was “Metabolite_Detected”.

Q: What about the Drug uptake [38] of the same compound?
A: Its Drug uptake is “Active”.

Q: For `CC#C[C@@H](CC(=O)O)c1ccc(OCc2ccc(CN3CCC4(CCc5ccccc54)CC3)s2)cc1`, which Drug metabolism [36] is on record?
A: The Drug metabolism was “Metabolite_Detected”.

Q: What about the Cmax [16] of the same compound?
A: Its Cmax is 184 ng/mL.

Q: And the Drug metabolism [37]?
A: Its Drug metabolism is “Metabolite_Detected”.

Q: And the bioavailability [21]?
A: The bioavailability was 21%.

Q: What about the Drug metabolism [39] of the same compound?
A: Its Drug metabolism is “Metabolite_Detected”.

Q: What about the Drug metabolism [40] of the same compound?
A: The Drug metabolism was “Metabolite_Detected”.

Q: What about the clearance [26] of the same compound?
A: The clearance was 9.3 mL/min/kg.

Q: And the Drug metabolism [41]?
A: Its Drug metabolism is “Metabolite_Detected”.

Q: And the half-life [30]?
A: Its half-life is 102 min.

Q: And the half-life [32]?
A: The half-life was 96 min.
